Results from different studies.
Compare with care: the assays were run in different laboratories.
SLC6A4: Sodium-dependent serotonin transporter (SLC6A4, Homo sapiens, UniProt P31645)
rep main protease: Replicase polyprotein 1ab, main protease (rep, Porcine epidemic diarrhea virus, UniProt P0C6Y4)

CNC(=O)[C@@]12C[C@@H]1[C@@H](n1cnc3c(NCc4cccc(Cl)c4)nc(C#Cc4ccc(Cl)s4)nc31)[C@H](O)[C@@H]2O  inhibition (SLC6A4; ligand displacement; radioligand; 10 µM): 10%
COc1ccc(CNC(=O)c2ccc(Br)cc2)cc1OC  inhibition (rep main protease; enzyme activity; inhibitor; FRET; 10 µM): 60.4%
C1=C/COCc2cc(ccc2OCCN2CCCC2)Nc2nccc(n2)-c2cccc(c2)COC/1  remaining binding (Calcium/calmodulin-dependent protein kinase type 1D (CAMK1D, Homo sapiens, UniProt Q8IU85); binding; 0.1 µM): 63%
CCOC(=O)[C@@]12C[C@@H]1[C@@H](n1cnc3c(Nc4ccccc4)nc(C#Cc4ccc(Cl)s4)nc31)[C@H](O)[C@@H]2O  inhibition (SLC6A4; ligand displacement; radioligand; 10 µM): 20%
Cc1cc(O)c(-c2ccc([C@@H](C)CN(C)C)cc2)c2c1[nH]c(=O)c1sccc12  inhibition (SRSF protein kinase 2 (SRPK2, Homo sapiens, UniProt P78362); enzyme activity; inhibitor; 0.1 µM): -3.6%
COc1cc(CNC(=O)c2ccccc2SC)cc(Br)c1OC  inhibition (Replicase polyprotein 1ab, papain-like protease (rep, Porcine epidemic diarrhea virus, UniProt P0C6Y4); enzyme activity; inhibitor; FRET; 10 µM): 18.8%
CCCCC(=O)Nc1ccc(-c2ccc3ncn(CCC)c(=O)c3c2)cn1  remaining binding (Mitogen-activated protein kinase kinase kinase 20 (MAP3K20, Homo sapiens, UniProt Q9NYL2); binding; competition with immobilised ligand; 0.5 µM): 54%
CSc1nc(NCCC2CC2)c2ncn([C@H]3[C@H](O)[C@H](O)[C@@H]4C[C@@H]43)c2n1  inhibition (SLC6A4; ligand displacement; radioligand; 10 µM): 17%
COc1cc(CNC(=O)c2ccccc2C)cc(Br)c1OC  inhibition (rep main protease; enzyme activity; inhibitor; FRET; 10 µM): 92.8%
